Reference: ChEMBL document CHEMBL3860038, “Discovery of (R,E)-N-(7-Chloro-1-(1-[4-(dimethylamino)but-2-enoyl]azepan-3-yl)-1H-benzo[d]imidazol-2-yl)-2-methylisonicotinamide (EGF816), a Novel, Potent, and WT Sparing Covalent Inhibitor of Oncogenic (L858R, ex19del) and Resistant (T790M) EGFR Mutants for the Treatment of EGFR Mutant …” (J Med Chem, 2016)

Assays:
[1] = molecular target: T1, Epidermal growth factor receptor (Homo sapiens, UniProt P00533, L858R/T790M); assay: Inhibition of N-terminal 6x-HIS-tagged human recombinant EGFR (696 to 1022 residues) L858R/T790M mutant expressed in Sf9 cells pre-incubated for 0 mins followed by 1 mM ATP addition by HTRF assay
T1 sequence (P00533 25-1210 T790M/L858R limits assumed): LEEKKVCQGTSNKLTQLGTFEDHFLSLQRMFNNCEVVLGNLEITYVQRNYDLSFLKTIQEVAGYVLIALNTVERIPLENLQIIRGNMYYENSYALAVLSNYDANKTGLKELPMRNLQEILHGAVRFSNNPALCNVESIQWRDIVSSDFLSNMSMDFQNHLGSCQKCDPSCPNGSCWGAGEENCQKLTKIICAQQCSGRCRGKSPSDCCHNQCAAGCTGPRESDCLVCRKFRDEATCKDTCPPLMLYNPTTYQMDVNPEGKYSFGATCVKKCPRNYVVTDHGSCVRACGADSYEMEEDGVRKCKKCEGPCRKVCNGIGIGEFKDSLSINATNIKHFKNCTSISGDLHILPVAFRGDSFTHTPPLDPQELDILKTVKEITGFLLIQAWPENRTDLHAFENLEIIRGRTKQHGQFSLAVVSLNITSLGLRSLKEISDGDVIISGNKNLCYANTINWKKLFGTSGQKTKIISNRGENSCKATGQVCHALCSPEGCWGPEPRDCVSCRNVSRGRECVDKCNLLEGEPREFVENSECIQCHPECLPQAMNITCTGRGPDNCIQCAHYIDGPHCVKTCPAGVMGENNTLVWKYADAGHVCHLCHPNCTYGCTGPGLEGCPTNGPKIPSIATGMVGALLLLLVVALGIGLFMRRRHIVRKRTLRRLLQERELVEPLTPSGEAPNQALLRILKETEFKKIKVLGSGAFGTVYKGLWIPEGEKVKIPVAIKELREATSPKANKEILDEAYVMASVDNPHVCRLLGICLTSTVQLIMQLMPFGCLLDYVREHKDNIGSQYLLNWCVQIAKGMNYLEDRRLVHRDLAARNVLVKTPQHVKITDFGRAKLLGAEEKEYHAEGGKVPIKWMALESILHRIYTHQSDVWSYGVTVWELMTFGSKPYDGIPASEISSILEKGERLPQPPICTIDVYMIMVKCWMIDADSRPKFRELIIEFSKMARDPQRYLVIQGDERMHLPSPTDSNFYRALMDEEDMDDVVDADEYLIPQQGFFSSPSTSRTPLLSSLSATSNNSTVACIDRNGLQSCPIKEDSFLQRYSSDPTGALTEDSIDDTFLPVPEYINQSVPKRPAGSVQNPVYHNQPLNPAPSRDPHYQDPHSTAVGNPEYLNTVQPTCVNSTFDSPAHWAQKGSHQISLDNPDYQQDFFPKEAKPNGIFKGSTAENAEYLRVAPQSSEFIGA
Outline: (§1)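 HTRF kinase assay on the EGFR L858R-T790M kinase domain at 1 mM ATP. Compound with either no preincubation or a 90 min enzyme/compound preincubation.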

[2] = molecular target: T1, Epidermal growth factor receptor; assay: Inhibition of N-terminal 6x-HIS-tagged human recombinant EGFR (696 to 1022 residues) L858R/T790M mutant expressed in Sf9 cells pre-incubated for 90 mins followed by 1 mM ATP addition by HTRF assay; outline: as §1
[3] = molecular target: T2, Epidermal growth factor receptor (Homo sapiens, UniProt P00533); assay: Inhibition of N-terminal 6x-HIS-tagged wild type human recombinant EGFR (696 to 1022 residues) expressed in Sf9 cells pre-incubated for 90 mins followed by 10 uM ATP addition by HTRF assay
T2 sequence (P00533 whole entry, the tested form may be a part): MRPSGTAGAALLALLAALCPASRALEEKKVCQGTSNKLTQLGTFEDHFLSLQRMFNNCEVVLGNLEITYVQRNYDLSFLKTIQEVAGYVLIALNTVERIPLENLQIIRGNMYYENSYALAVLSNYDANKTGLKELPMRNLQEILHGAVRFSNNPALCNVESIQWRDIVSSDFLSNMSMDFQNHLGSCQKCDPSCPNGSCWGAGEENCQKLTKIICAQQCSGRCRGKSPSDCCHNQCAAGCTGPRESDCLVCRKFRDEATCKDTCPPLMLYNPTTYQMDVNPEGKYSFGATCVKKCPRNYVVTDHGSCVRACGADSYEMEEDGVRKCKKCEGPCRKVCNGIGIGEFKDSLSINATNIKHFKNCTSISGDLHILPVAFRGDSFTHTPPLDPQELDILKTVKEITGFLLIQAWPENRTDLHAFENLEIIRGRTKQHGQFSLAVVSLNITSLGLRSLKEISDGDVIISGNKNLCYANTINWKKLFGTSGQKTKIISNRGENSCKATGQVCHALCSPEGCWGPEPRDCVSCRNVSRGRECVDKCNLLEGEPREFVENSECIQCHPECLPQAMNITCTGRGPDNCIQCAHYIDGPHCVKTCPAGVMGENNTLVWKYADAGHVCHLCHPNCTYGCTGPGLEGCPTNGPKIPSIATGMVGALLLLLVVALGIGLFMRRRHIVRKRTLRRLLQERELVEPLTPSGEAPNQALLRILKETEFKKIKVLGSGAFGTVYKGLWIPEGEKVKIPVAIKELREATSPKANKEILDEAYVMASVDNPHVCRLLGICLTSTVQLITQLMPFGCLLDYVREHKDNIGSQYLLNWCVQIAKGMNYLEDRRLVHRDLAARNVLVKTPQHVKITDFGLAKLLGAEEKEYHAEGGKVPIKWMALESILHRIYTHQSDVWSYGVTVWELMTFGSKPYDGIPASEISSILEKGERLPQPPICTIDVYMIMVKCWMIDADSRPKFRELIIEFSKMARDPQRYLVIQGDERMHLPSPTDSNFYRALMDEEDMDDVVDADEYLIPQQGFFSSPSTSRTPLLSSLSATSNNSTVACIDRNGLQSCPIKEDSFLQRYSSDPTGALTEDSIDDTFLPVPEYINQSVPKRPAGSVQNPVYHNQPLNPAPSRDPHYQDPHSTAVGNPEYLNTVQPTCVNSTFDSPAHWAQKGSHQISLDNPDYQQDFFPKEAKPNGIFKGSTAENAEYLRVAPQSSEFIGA

[4] = molecular target: T1, Epidermal growth factor receptor; assay: Inhibition of N-terminal 6x-HIS-tagged human recombinant EGFR (696 to 1022 residues) L858R/T790M mutant expressed in Sf9 cells pre-incubated for 90 mins followed by 10 uM ATP addition by HTRF assay
[5] = molecular target: T3, Epidermal growth factor receptor (Homo sapiens, UniProt P00533, L858R); assay: Inhibition of N-terminal 6x-HIS-tagged human recombinant EGFR (696 to 1022 residues) L858R mutant expressed in Sf9 cells pre-incubated for 90 mins followed by 10 uM ATP addition by HTRF assay
T3 sequence (P00533 25-1210 L858R limits assumed): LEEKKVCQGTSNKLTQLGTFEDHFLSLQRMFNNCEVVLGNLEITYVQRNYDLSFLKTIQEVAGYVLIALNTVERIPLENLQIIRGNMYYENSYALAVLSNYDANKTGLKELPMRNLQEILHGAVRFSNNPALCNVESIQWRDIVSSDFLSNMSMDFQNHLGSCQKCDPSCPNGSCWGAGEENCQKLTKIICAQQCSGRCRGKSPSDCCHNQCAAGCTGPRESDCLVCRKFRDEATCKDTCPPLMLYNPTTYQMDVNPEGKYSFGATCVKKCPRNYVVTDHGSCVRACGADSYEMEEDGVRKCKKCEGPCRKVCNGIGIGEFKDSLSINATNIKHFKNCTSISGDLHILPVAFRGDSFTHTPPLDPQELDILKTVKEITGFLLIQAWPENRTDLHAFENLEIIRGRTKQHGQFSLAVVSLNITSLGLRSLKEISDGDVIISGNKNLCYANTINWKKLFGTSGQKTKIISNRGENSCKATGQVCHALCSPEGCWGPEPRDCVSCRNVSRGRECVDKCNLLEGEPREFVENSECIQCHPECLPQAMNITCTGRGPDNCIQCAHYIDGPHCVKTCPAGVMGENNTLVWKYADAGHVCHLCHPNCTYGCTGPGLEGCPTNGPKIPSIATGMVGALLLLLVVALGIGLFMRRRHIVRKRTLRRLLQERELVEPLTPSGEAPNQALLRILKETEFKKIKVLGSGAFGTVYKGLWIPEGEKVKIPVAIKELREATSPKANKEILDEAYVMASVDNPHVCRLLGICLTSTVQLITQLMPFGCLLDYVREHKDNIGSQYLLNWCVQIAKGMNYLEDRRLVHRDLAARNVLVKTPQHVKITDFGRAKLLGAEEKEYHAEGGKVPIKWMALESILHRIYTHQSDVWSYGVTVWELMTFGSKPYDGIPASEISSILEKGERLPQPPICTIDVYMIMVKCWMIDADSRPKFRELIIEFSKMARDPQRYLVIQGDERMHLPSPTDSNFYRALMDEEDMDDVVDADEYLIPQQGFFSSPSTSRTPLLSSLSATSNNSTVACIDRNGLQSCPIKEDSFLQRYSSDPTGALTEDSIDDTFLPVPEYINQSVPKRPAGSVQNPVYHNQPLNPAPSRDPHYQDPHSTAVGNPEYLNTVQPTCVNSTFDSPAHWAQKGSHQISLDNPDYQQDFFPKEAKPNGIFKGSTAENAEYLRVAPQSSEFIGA

[6] = molecular target: T3, Epidermal growth factor receptor; assay: Inhibition of EGFR L858R mutant (unknown origin) phosphorylation expressed in mouse NIH/3T3 cells incubated for 3 hrs by ELISA method; assay type: cell-based
Outline: (§2)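 Engineered NIH-3T3 cells expressing L858R-T790M, L858R or WT EGFR. 3 h compound treatment, then cellular phospho-EGFR target modulation read-out. IC50 averaged from at least duplicates.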

[7] = molecular target: T2, Epidermal growth factor receptor; assay: Inhibition of wild type human EGFR phosphorylation expressed in mouse NIH/3T3 cells incubated for 3 hrs by ELISA method; assay type: cell-based; outline: as §2
[8] = molecular target: T1, Epidermal growth factor receptor; assay: Inhibition of EGFR L858R/T790M mutant (unknown origin) phosphorylation expressed in mouse NIH/3T3 cells incubated for 3 hrs by ELISA method; assay type: cell-based; outline: as §2
[9] = molecular target: T1, Epidermal growth factor receptor; assay: Inhibition of EGFR L858R/T790M mutant phosphorylation in human patient derived H1975 cells incubated for 3 hrs by ELISA method; assay type: cell-based
[10] = Inhibition of EGFR E746 to A750 deletion mutant phosphorylation in human patient derived HCC827 cells incubated for 3 hrs by ELISA method; assay type: cell-based; conditions: HCC827, 3 h
Outline: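 HCC827 cells plated at 7500/well in 5% FBS/RPMI and left overnight at 37 °C. Then 3 h with a 12-point compound dilution series, no EGF stimulation. Lysed in Triton/protease/phosphatase-inhibitor buffer. Phospho-EGFR (Y1173) read by sandwich ELISA: anti-EGFR capture, anti-phospho-EGFR, anti-rabbit-HRP, chemiluminescence. IC50 from at least duplicates.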

[11] = molecular target: T2, Epidermal growth factor receptor; assay: Inhibition of wild type EGFR phosphorylation in human HaCaT cells incubated for 3 hrs by ELISA method; assay type: cell-based
[12] = molecular target: T3, Epidermal growth factor receptor; assay: Inhibition of EGFR L858R mutant phosphorylation in human patient derived H3255 cells incubated for 3 hrs by ELISA method; assay type: cell-based

An IC50 [1] greater than 50000 nM and an IC50 [2] of 6810 nM were found for `C=CC(=O)NC1CCC(n2c(NC(=O)c3cccc(C(F)(F)F)c3)nc3cc(C)ccc32)C1` (stereo not given) in this work.

An IC50 [1] greater than 50000 nM and an IC50 [2] greater than 32800 nM were found for `C=CC(=O)Nc1ccccc1-n1c(NC(=O)c2cccc(C(F)(F)F)c2)nc2cc(C)ccc21` in this work.

An IC50 [1] greater than 50000 nM and an IC50 [2] greater than 50000 nM were found for `C=CC(=O)N[C@@H]1CCCC[C@H]1n1c(NC(=O)c2cccc(C(F)(F)F)c2)nc2cc(C)ccc21` (racemic) in this work.

An IC50 [3] greater than 42000 nM, an IC50 [4] of 470 nM and an IC50 [5] of 2080 nM were found for `CCOCc1ccc2c(c1)nc(NC(=O)c1cccc(C(F)(F)F)c1)n2[C@H]1CC[C@H](O)CC1` in this work.

An IC50 [1] greater than 50000 nM, an IC50 [2] of 60 nM and an IC50 [6] greater than 3720 nM were found for `C=CC(=O)N[C@@H]1CCC[C@@H](n2c(NC(=O)c3cccc(C(F)(F)F)c3)nc3cc(C)ccc32)C1` (racemic) in this work. It also gave an IC50 [7] greater than 10000 nM and an IC50 [8] of 409 nM.

An IC50 [1] greater than 50000 nM, an IC50 [2] of 4 nM and an IC50 [6] of 543 nM were found for `C=CC(=O)N[C@H]1CCC[C@@H](n2c(NC(=O)c3cccc(C(F)(F)F)c3)nc3cc(C)ccc32)C1` (racemic) in this work. It also gave an IC50 [7] greater than 10000 nM and an IC50 [8] of 41.4 nM.

An IC50 [3] greater than 50000 nM, an IC50 [4] of 260 nM and an IC50 [5] of 2000 nM were found for `O=C(Nc1nc2ccccc2n1[C@H]1CC[C@H](O)CC1)c1cccc(C(F)(F)F)c1` in this work.

An IC50 [1] of 830 nM, an IC50 [2] of less than 2 nM and an IC50 [9] of 6.1 nM were found for `C=CC(=O)N1CCCCC(n2c(NC(=O)c3cccc(C(F)(F)F)c3)nc3cc(C)ccc32)C1` (stereo not given) in this work. For the same molecule, the IC50 [10] was 15.9 nM, the IC50 [11] was 4330 nM and the IC50 [12] was 74.9 nM.

An IC50 [3] greater than 11800 nM, an IC50 [4] of 140 nM and an IC50 [5] greater than 8480 nM were found for `Cc1ccc2c(c1)nc(NC(=O)c1cccc(C(F)(F)F)c1)n2[C@H]1CC[C@H](O)CC1` in this work.

An IC50 [1] greater than 50000 nM, an IC50 [2] of 4 nM and an IC50 [9] of 135 nM were found for `C=CC(=O)Nc1cccc(-n2c(NC(=O)c3cccc(C(F)(F)F)c3)nc3cc(C)ccc32)c1` in this work. The IC50 [10] was 272 nM and the IC50 [12] was 1040 nM.

An IC50 [1] greater than 37700 nM and an IC50 [2] of 16500 nM were found for `C=CC(=O)N1CCC(n2c(NC(=O)c3cccc(C(F)(F)F)c3)nc3cc(C)ccc32)CC1` in this work.

An IC50 [1] greater than 50000 nM and an IC50 [2] greater than 50000 nM were found for `C=CC(=O)N1CCCC(n2c(NC(=O)c3cccc(C(F)(F)F)c3)nc3cc(C)ccc32)CC1` (stereo not given) in this work.

An IC50 [1] greater than 50000 nM and an IC50 [2] greater than 50000 nM were found for `C=CC(=O)NCCn1c(NC(=O)c2cccc(C(F)(F)F)c2)nc2cc(C)ccc21` in this work.

An IC50 [3] greater than 50000 nM, an IC50 [4] of 1370 nM and an IC50 [5] of 11800 nM were found for `Cc1cccc2c1nc(NC(=O)c1cccc(C(F)(F)F)c1)n2[C@H]1CC[C@H](O)CC1` in this work.
